Results as given in ChEMBL document CHEMBL1138746, “Indolebutylamines as selective 5-HT(1A) agonists” (J Med Chem, 2004).

Legend:
D(2) dopamine receptor = D(2) dopamine receptor (Rattus norvegicus, UniProt P61169); test: Displacement of [3H]spiperone from dopamine D2 receptor of rat striatal membranes; assay type: cell membranes, Membrane
Outline: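 Rat striatal membranes (0.3–1.0 mg protein/mL) were incubated with 0.1 nM [3H]spiperone in Tris-HCl buffer (pH 7.1) containing 120 mmol/L NaCl, 5 mmol/L KCl, 1 mmol/L CaCl2, 1 mmol/L MgCl2 and 0.1% ascorbic acid, at 37 °C for 15 min. Bound ligand was separated by filtration with three ice-cold washes. Nonspecific binding was defined with 1 mmol/L (+)-butaclamol. IC50 (50% inhibition of binding) came from 5–10 concentrations, each in triplicate.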

[1] = Inhibition of Histamine H1 receptor
[2] = Inhibition of hydroxytryptamine 1D receptor
[3] = target: T1, 5-hydroxytryptamine receptor 1A (Rattus norvegicus, UniProt P19327); test: Inhibition of 8-OH DPAT bindign to rat hydroxytryptamine 1A receptor in hippocampal membranes
T1 sequence (P19327 whole entry): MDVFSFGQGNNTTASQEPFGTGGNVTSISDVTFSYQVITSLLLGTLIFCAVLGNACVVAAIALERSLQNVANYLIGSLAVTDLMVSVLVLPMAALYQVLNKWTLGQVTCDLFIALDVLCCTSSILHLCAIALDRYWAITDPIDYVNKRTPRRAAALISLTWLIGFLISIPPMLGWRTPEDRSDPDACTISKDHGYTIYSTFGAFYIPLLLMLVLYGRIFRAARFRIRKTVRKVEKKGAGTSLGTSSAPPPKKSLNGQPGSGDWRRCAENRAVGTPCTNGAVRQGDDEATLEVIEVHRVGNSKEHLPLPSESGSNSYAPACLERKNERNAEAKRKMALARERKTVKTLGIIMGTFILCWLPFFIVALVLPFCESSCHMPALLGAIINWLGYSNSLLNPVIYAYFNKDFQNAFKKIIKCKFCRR

[4] = target: T2, Adrenergic receptor alpha-1 (Homo sapiens, UniProt P35348+P25100+P35368); test: Inhibition of Alpha-1 adrenergic receptor; assay type: protein assay
T2 sequence (P35348 whole entry): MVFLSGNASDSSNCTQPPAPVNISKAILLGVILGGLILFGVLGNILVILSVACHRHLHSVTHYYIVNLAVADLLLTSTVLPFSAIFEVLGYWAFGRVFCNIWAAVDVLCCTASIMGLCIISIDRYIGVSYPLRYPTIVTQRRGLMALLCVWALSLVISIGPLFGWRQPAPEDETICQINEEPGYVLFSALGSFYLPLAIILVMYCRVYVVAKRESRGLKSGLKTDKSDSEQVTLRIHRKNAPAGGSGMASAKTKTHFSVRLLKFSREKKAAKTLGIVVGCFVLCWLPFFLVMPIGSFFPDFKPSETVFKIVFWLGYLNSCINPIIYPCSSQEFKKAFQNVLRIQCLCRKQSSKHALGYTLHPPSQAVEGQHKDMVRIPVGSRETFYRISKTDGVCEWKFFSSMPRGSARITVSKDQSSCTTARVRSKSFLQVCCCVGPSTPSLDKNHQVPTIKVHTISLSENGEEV
T2 sequence (P25100 whole entry): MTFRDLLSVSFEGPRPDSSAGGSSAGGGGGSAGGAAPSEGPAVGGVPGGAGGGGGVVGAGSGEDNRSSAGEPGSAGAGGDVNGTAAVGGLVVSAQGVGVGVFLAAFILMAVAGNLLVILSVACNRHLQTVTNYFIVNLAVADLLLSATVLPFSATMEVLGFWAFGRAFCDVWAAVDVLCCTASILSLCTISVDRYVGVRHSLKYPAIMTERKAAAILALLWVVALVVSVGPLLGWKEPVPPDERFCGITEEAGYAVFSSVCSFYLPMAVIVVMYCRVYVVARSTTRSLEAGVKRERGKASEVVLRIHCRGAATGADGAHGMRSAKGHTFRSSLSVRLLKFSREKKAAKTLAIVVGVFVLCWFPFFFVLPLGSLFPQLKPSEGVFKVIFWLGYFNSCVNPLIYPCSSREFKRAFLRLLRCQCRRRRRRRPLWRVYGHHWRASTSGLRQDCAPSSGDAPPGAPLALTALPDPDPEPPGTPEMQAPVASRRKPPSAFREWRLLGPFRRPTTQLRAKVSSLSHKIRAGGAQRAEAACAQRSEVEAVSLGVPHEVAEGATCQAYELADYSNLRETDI
T2 sequence (P35368 whole entry): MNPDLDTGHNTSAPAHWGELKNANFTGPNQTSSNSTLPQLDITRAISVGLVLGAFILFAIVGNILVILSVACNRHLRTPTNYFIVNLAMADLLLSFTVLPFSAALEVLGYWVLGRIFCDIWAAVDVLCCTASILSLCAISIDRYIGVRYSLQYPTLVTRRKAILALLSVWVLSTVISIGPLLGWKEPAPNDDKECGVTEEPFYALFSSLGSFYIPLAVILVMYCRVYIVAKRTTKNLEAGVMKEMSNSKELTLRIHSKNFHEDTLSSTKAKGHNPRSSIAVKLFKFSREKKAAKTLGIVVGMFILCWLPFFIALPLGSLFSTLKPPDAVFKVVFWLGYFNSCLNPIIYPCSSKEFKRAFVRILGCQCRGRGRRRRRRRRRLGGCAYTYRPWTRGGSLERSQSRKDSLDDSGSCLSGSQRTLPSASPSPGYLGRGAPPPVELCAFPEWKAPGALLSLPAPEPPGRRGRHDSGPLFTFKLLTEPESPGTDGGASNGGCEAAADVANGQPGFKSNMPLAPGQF

[5] = Inhibition of hydroxytryptamine 2C receptor

D(2) dopamine receptor, sequence (P61169 whole entry): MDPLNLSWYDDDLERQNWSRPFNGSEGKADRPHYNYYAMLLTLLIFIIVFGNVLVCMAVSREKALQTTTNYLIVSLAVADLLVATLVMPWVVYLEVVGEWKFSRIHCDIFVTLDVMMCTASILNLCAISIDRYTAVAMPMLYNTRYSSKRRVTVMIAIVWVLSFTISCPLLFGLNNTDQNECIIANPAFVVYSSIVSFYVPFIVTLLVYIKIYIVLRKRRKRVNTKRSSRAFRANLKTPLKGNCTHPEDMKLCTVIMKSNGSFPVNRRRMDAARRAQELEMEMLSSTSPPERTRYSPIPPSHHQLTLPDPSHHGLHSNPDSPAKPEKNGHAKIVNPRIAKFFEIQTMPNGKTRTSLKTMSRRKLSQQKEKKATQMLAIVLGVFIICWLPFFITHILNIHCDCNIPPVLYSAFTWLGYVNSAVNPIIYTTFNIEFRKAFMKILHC

IC50 (D(2) dopamine receptor): 2900 nM
IC50 [1]: 24 nM
IC50 [2]: 3000 nM
IC50 [3]: 8.2 nM
IC50 [4]: 500 nM
IC50 [5]: > 1000 nM
Structure (SMILES): O=C1c2ccccc2S(=O)(=O)N1CCCCN1CCN(c2ncccn2)CC1 [IPSAPIRONE]
